Laboratory results reported in ChEMBL document CHEMBL1221337, “The unsaturated acyclic nucleoside analogues bearing a sterically constrained (Z)-4'-benzamido-2'-butenyl moiety: Synthesis, X-ray crystal structure study, cytostatic and antiviral activity evaluations” (Bioorg Med Chem, 2010).
Active and inactive are the calls of the source. The rule behind the calls is not given here.

Legend:
[1] = system: Vesicular stomatitis virus; test: Antiviral activity against Vesicular stomatitis virus infected in HEL cells assessed as inhibition of virus-induced cytopathicity; assay type: functional, organism-based
[2] = system: Coxsackievirus B4; test: Antiviral activity against Coxsackievirus B4 infected in Vero cells assessed as inhibition of virus-induced cytopathicity; assay type: functional, organism-based
In short: (§1)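 Confluent cell monolayers in 96-well plates were inoculated with 100 CCID50 of virus. After 1 h adsorption, residual virus was removed. Cultures were then incubated with test compound at varying concentrations (200, 40, 8... µM). Viral cytopathicity was scored once it reached completion in untreated infected controls. Host cells: HEL for HSV-1 KOS and HSV-2 G; Vero for the Vero lines; HeLa for the HeLa lines.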

[3] = system: Sindbis virus; test: Antiviral activity against Sindbis virus infected in Vero cells assessed as inhibition of virus-induced cytopathicity; assay type: functional, organism-based; in short: as §1
[4] = system: HeLa; test: Cytotoxicity against human HeLa cells assessed as cell viability after 3 days by coulter counting; assay type: cell-based; conditions: 72 h
[5] = system: Mammalian orthoreovirus 1; test: Antiviral activity against Reovirus 1 infected in Vero cells assessed as inhibition of virus-induced cytopathicity; assay type: functional, organism-based; in short: as §1
[6] = system: HeLa; test: Cytotoxicity against human HeLa cells after 72 hrs by MTT assay; assay type: functional, cell-based
In short: (§2)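 Adherent cells were plated at 3000–6000 cells/well on day 0, according to doubling time. Compound was added as five 10-fold dilutions (1 × 10⁻⁸–1 × 10⁻⁴ M), with DMSO ≤0.1%, and incubated 72 h. Read-out was MTT absorbance converted to percentage growth versus untreated wells on the same plate. IC50 was obtained by linear regression between bracketing concentrations; the highest concentration was reported as ">" if not reached. Quadruplicates, three experiments.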

[7] = system: Influenza A virus; test: Antiviral activity against influenza A virus H1N1; H3N2 infected in MDCK cells assessed as inhibition of virus-induced cytopathicity; assay type: functional, organism-based
In short: (§3)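 MDCK cells, nearly confluent in microtiter plates, were infected with 100 CCID50 per well. After 1 h adsorption, the inoculum was washed off. Cells were incubated with graded compound concentrations (200, 40, 8…). Cytopathicity was recorded at completion in untreated infected controls.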

[8] = system: Coxsackievirus B4; test: Antiviral activity against Coxsackievirus B4 infected in human HeLa cells assessed as inhibition of virus-induced cytopathicity; assay type: functional, organism-based; in short: as §1
[9] = system: Punta Toro virus; test: Antiviral activity against Punta Toro virus infected in Vero cells assessed as inhibition of virus-induced cytopathicity; assay type: functional, organism-based; in short: as §1
[10] = system: Vaccinia virus; test: Antiviral activity against Vaccinia virus infected in HEL cells assessed as inhibition of virus-induced cytopathicity; assay type: functional, organism-based; conditions: Orthopoxvirus vaccinia
[11] = system: MDCK; test: Cytotoxicity against MDCK cells assessed as cell viability after 3 days by coulter counting; assay type: cell-based, Canis lupus familiaris; conditions: dog, 72 h
[12] = Cytotoxicity against human WI38 cells after 72 hrs by MTT assay; assay type: cell-based; conditions: WI-38, 72 h; in short: as §2
[13] = system: Vesicular stomatitis virus; test: Antiviral activity against Vesicular stomatitis virus infected in human HeLa cells assessed as inhibition of virus-induced cytopathicity; assay type: functional, organism-based
In short: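 Confluent HeLa cultures were infected with 100 CCID50 of virus. Unadsorbed virus was removed after 1 h, and compound was added at serial concentrations (200, 40, 8…). Viral cytopathic effect was read when untreated virus-infected control wells reached full cytopathicity.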

[14] = system: Human alphaherpesvirus 1; test: Antiviral activity against HSV1 KOS infected in HEL cells assessed as inhibition of virus-induced cytopathicity; assay type: functional, organism-based; in short: as §1
[15] = system: Vero; test: Cytotoxicity against african green monkey Vero cells assessed as cell viability after 3 days by coulter counting; assay type: cell-based; conditions: chlorocebus sabaeus, 72 h
[16] = system: MIA PaCa-2; test: Cytotoxicity against human MIAPaCa2 cells after 72 hrs by MTT assay; assay type: functional, cell-based; conditions: MIA PaCa-2, 72 h; in short: as §2
[17] = system: SW-620; test: Cytotoxicity against human SW620 cells after 72 hrs by MTT assay; assay type: functional, cell-based; conditions: SW-620, 72 h; in short: as §2
[18] = system: Human respirovirus 3; test: Antiviral activity against Parainfluenza 3 infected in Vero cells assessed as inhibition of virus-induced cytopathicity; assay type: functional, organism-based; in short: as §1
[19] = system: MCF7; test: Cytotoxicity against human MCF7 cells after 72 hrs by MTT assay; assay type: functional, cell-based; conditions: MCF7, 72 h; in short: as §2
[20] = system: Respiratory syncytial virus; test: Antiviral activity against Respiratory syncytial virus infected in human HeLa cells assessed as inhibition of virus-induced cytopathicity; assay type: functional, organism-based; in short: as §1
[21] = system: Influenza B virus; test: Antiviral activity against influenza B virus infected in MDCK cells assessed as inhibition of virus-induced cytopathicity; assay type: functional, organism-based; in short: as §3
[22] = system: HEp-2; test: Cytotoxicity against human Hep2 cells after 72 hrs by MTT assay; assay type: functional, cell-based; conditions: HEp-2, 72 h; in short: as §2
[23] = system: Human alphaherpesvirus 2; test: Antiviral activity against HSV2 G infected in HEL cells assessed as inhibition of virus-induced cytopathicity; assay type: functional, organism-based; conditions: strain G; in short: as §1
[24] = system: SK-BR-3; test: Cytotoxicity against human SK-BR-3 cells after 72 hrs by MTT assay; assay type: functional, cell-based; conditions: SK-BR-3, 72 h; in short: as §2
[25] = system: HEL; test: Cytotoxicity against HEL cells assessed as cell viability after 3 days by coulter counting; assay type: cell-based; conditions: human, 72 h
In short: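 HEL cells were seeded at 5 × 10³ cells/well and allowed to proliferate 24 h. Medium with test compound at different concentrations was then added, and cells were incubated 3 days at 37 °C. Cell number was counted by Coulter counter. CC50 (50% reduction in cell number versus untreated controls) was read from plots of cell number (% of control) against concentration.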

Structure (SMILES)	inhibition [1]	inhibition [2]	inhibition [3]	Activity [4]	inhibition [5]	IC50 [6] [µM]	inhibition [7]	inhibition [8]	inhibition [9]	inhibition [10]	Activity [11]	IC50 [12] [µM]	inhibition [13]	inhibition [14]	Activity [15]	IC50 [16] [µM]	IC50 [17] [µM]	inhibition [18]	IC50 [19] [µM]	inhibition [20]	other results
Nc1ccn(C/C=C\CNC(=O)c2ccccc2)c(=O)n1	inactive	inactive	inactive	Non-toxic	inactive	> 100	inactive	inactive	inactive	inactive	Non-toxic	4.2	inactive	inactive	Non-toxic	> 100	> 100	inactive	31.4	inactive	inhibition [21]: inactive; IC50 [22]: > 100 µM; inhibition [23]: inactive; IC50 [24]: 72 µM; Activity [25]: Non-toxic
O=C(NC/C=C\Cn1cc(C(F)(F)F)c(=O)[nH]c1=O)c1ccccc1	inactive	inactive	inactive	Non-toxic	inactive	> 100	inactive	inactive	inactive	inactive	Non-toxic	> 100	inactive	inactive	Non-toxic	> 100	> 100	inactive	> 100	inactive	inhibition [21]: inactive; IC50 [22]: > 100 µM; inhibition [23]: inactive; IC50 [24]: > 100 µM; Activity [25]: Non-toxic
Nc1nc(=O)n(C/C=C\CNC(=O)c2ccccc2)cc1F	inactive	inactive	inactive	Non-toxic	inactive	71.9	inactive	inactive	inactive	inactive	Non-toxic	50.2	inactive	inactive	Non-toxic	> 100	> 100	inactive	34.4	inactive	inhibition [21]: inactive; IC50 [22]: > 100 µM; inhibition [23]: inactive; IC50 [24]: > 100 µM; Activity [25]: Non-toxic
O=C(NC/C=C\Cn1ccc(=O)[nH]c1=O)c1ccc(F)cc1	inactive	inactive	inactive	Non-toxic	inactive	> 100	inactive	inactive	inactive	inactive	Non-toxic	> 100	inactive	inactive	Non-toxic	> 100	> 100	inactive	2.7	inactive	inhibition [21]: inactive; IC50 [22]: > 100 µM; inhibition [23]: inactive; IC50 [24]: > 100 µM; Activity [25]: Non-toxic
